Substrate: O=C(CNC(=O)OCc1ccccc1)Oc1ccc([N+](=O)[O-])cc1
Assay: Michaelis constant against papain
Settings: Carica papaya
Summary of the method: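 Papain activated 45 min at 25 °C in 50 mM phosphate pH 6.2 with 1 mM EDTA and 0.25 mM cysteine, made fresh daily. N-Cbz-Gly p-nitrophenyl ester hydrolysis at 25 °C read at 340 nm (Δε 6000 M⁻¹ cm⁻¹), corrected for nonenzymic hydrolysis. Compounds in acetonitrile or DMF, final <2.5% v/v. Reversible Ki by Lineweaver–Burk; irreversible Ki and k2 by Kitz–Wilson.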

B1: Papain (Carica papaya), P00784 (protein)
chain: MAMIPSISKLLFVAICLFVYMGLSFGDFSIVGYSQNDLTSTERLIQLFESWMLKHNKIYKNIDEKIYRFEIFKDNLKYIDETNKKNNSYWLGLNVFADMSNDEFKEKYTGSIAGNYTTTELSYEEVLNDGDVNIPEYVDWRQKGAVTPVKNQGSCGSCWAFSAVVTIEGIIKIRTGNLNEYSEQELLDCDRRSYGCNGGYPWSALQLVAQYGIHYRNTYPYEGVQRYCRSREKGPYAAKTDGVRQVQPYNEGALLYSIANQPVSVVLEAAGKDFQLYRGGIFVGPCGNKVDHAVAAVGYGPNYILIKNSWGTGWGENGYIRIKRGTGNSYGVCGLYTSSFYPVKN
Km: 10.3 µM
